Most compounds without a hit are left out; they make up all but 3.4% or so of the library.
Ecoli rRNA inh = reduced GFP signal of wild-type E. coli, primary screen, bacterial rRNA inhibitor project, GFP/RFP fluorescence, OD600, single point; E. coli WT GFP vs humanized-ribosome RFP mutants, 24 h; hits give low values; DMSO median 0, no signal -100; GFP signal change (wild-type ribosome), % (concentration not given with the values); 350,000 tested, 1.6% active;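 active = significant combined selectivity score with lowered wild-type GFP, culture density cut under 30%, mutant RFP and density less affected; inactive = any of these conditions unmet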
E-sel inducer = E-selectin induction in HUVECs, primary screen, imaging, HUVEC, immunofluorescence imaging, single point. P16581. AID 686992, 2013. 260,000 tested, 0.37% active. activation, % at 7.58 µM. normalized: neutral wells 0, TNF-alpha wells 100;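 active = mean E-selectin-positive cell signal at least 10% of the positive control, reached in at least 60% of replicates, without over 20% cell loss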
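System: HUVEC, human umbilical vein endothelial cells; quantity: 3,000 cells/well; buffer or medium: EGM-2 medium, gelatin-coated wells; dosing: single-point compound dose; detection: immunofluorescence imaging; evaluation: % PE-positive cells; benchmarks: TNF-alpha, DMSO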
SIRT5 inh = SIRT5 desuccinylase inhibitors, primary screen, biochemical, fluorescence imaging, single point, set 5; 330,000 tested, 1.1% active; Purified SirT5, succinyl-peptide AMC, trypsin-coupled fluorescence; NAD-dependent protein deacylase sirtuin-5, mitochondrial (Homo sapiens), Q9NXA8; inhibition, % at 15 µM; in the data active = inhibition above about 15%
S100A4 MyoIIA = inhibitors of S100A4-myosin IIA peptide binding, primary screen, biochemical, fluorescence polarization, TAMRA-MyoIIA peptide; inhibition, % at 10.7 µM; Protein S100-A4 (Homo sapiens), P26447; AID 652163, 2013; 360,000 tested, 0.14% active;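 active = mean inhibition of at least 70% across replicates, with every replicate also reaching that level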
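Test system: S100A4 monomer protein; Medium: HEPES pH 7.2 with CaCl2, KCl, NaCl, DTT, Triton; Probe or stimulus: TAMRA-labelled myosin IIA heavy-chain peptide probe, 5 nM; Doses: one dose per compound; Times: polarization read 5 min after assay mix addition, stable 5–60 min; Benchmarks: neutral control DMSO, positive control TFP.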
AF4-AF9 inh = inhibitors of AF4 peptide binding to AF9, primary screen, biochemical, AlphaScreen, biotin-AF4 peptide, FLAG-AF9, single point; Protein AF-9 (Homo sapiens), P42568; inhibition, % at 10 µM; 350,000 tested, 0.47% active; AID 651704, 2012;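 active = every replicate reaching a set inhibition limit, whatever the replicate mean, cut at about 25% in these data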;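 note: 0% = plate neutral control median and 100% = total signal loss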
ERAP1 HTS inh = human ERAP1 aminopeptidase inhibitors, primary screen, biochemical, single point, plate reader | inhibition, % at 10.7 µM | Endoplasmic reticulum aminopeptidase 1 (Homo sapiens), Q9NZ08 | 340,000 tested, 0.15% active | recombinant ERAP1, Leu-AMC fluorescence, 60 min;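 active = mean replicate inhibition of at least 30%, or all replicates individually reaching that 30% level; inactive = mean below 30% and not every replicate reaching it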;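 note: 0% = neutral control wells and 100% = L-leucinethiol positive control wells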
* = called active by the depositor.

For CC1(C)CC(=O)C(N=Nc2ccc(F)cc2)=C(O)C1 the results were Ecoli rRNA inh 6.9, E-sel inducer 1.2, SIRT5 inh 29.8*, S100A4 MyoIIA -0.2, AF4-AF9 inh 0.8 and ERAP1 HTS inh 0.3.
Cc1cc(OC(C(=O)O)c2ccccc2)c2c(C)c(Cc3ccccc3)c(=O)oc2c1 (centres undefined) was read as Ecoli rRNA inh -23.6*, SIRT5 inh -4.2, S100A4 MyoIIA -5.2, AF4-AF9 inh 0.6 and ERAP1 HTS inh 4.8.
CC(=O)N1CCC(=NNc2nc3ccccc3[nH]2)CC1 was read as Ecoli rRNA inh -18.1*, SIRT5 inh -1.2, S100A4 MyoIIA -0.2, AF4-AF9 inh 3.8 and ERAP1 HTS inh -8.3.
For C[C@@H]1CN([C@H](C)CO)C(=O)c2cc(N(C)C)ccc2O[C@@H](C)CCCCO[C@H]1CN(C)Cc1ccccc1 the results were Ecoli rRNA inh -3.2, E-sel inducer 0.1, SIRT5 inh 1.8, S100A4 MyoIIA 1.8, AF4-AF9 inh 7.2 and ERAP1 HTS inh -0.7.
`Cc1ccc(S(=O)(=O)Nc2ccc3c(c2)C(=O)N([C@H](C)CO)C[C@H](C)[C@H](CN(C)C(=O)Nc2cccc4ccccc24)O3)cc1` gave Ecoli rRNA inh -1.3, E-sel inducer 0.0, SIRT5 inh 0.2, S100A4 MyoIIA 6.2, AF4-AF9 inh 1.3 and ERAP1 HTS inh 0.4.
`C[C@H]1CN([C@@H](C)CO)C(=O)Cc2cc(NC(=O)Nc3ccc4c(c3)OCO4)ccc2O[C@@H]1CN(C)C` gave Ecoli rRNA inh 1.5, E-sel inducer 232.9*, SIRT5 inh 7.6, S100A4 MyoIIA 44.8, AF4-AF9 inh 6.5 and ERAP1 HTS inh -3.2.
For O=C(C[C@H]1C[C@H]2c3cc(NC(=O)NC4CCCC4)ccc3O[C@H]2[C@@H](CO)O1)NCCN1CCCCC1 the results were Ecoli rRNA inh 1.1, E-sel inducer -0.2, SIRT5 inh -2.6, S100A4 MyoIIA 15.0, AF4-AF9 inh 2.6 and ERAP1 HTS inh -3.1.
`CO[C@H]1CN(C)C(=O)c2cc(NC(=O)CC(F)(F)F)ccc2OC[C@@H](C)N(C(=O)C2CCCCC2)C[C@@H]1C` gave Ecoli rRNA inh 1.8, E-sel inducer 0.2, SIRT5 inh 28.4*, S100A4 MyoIIA -5.3, AF4-AF9 inh -31.4 and ERAP1 HTS inh 2.5.
For O=c1[nH]c2ccc(Br)cc2c(-c2ccccc2)c1N1CCOCC1 the results were Ecoli rRNA inh -21.3, E-sel inducer 0.1, SIRT5 inh -3.2, S100A4 MyoIIA 43.8, AF4-AF9 inh 25.0* and ERAP1 HTS inh 8.0.
`CCOC(=O)c1ccc(NC2=CC(=O)CC(c3ccco3)C2)cc1` (centres undefined) gave Ecoli rRNA inh -22.4*, E-sel inducer 3.5, S100A4 MyoIIA 22.7, AF4-AF9 inh 0.4 and ERAP1 HTS inh 0.2.
CCOc1ccc(CCNC(=O)COC(=O)Cn2cnc3ccccc3c2=O)cc1OCC was read as Ecoli rRNA inh 14.2, SIRT5 inh -0.4, S100A4 MyoIIA 0.5, AF4-AF9 inh -1.5 and ERAP1 HTS inh 2.9.
Screening C[C@@H]1CN([C@@H](C)CO)C(=O)Cc2cc(NC(=O)CCCN(C)C)ccc2O[C@H]1CN(C)Cc1ccc(-c2ccccc2)cc1 returned Ecoli rRNA inh -2.3, SIRT5 inh -8.0, S100A4 MyoIIA -4.9, AF4-AF9 inh 15.0 and ERAP1 HTS inh 2.0.
For CCC(=O)N1CC[C@@H]2[C@H](CO)Nc3ccc(C#Cc4ccc(OC)cc4)cc3[C@@H]21 the results were Ecoli rRNA inh -2.2, E-sel inducer 2.7, SIRT5 inh 16.8*, S100A4 MyoIIA -2.0, AF4-AF9 inh -5.0 and ERAP1 HTS inh 2.0.

Source: PubChem BioAssay
